{
  "source": "ChEMBL document CHEMBL3352418",
  "about": "(Bioorg Med Chem, 2014)",
  "key": {"[1]": {"experiment": "Cmax in guinea pig at 10.9 mg/kg, po", "format": "ADME, organism-based, Cavia porcellus", "set-up": "dose 10.9 mg/kg, route oral", "settings": "in vivo", "outline": "(§1)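 Single oral dose of 10.9 mg/kg to male animals, n = 3.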"}, "[2]": {"experiment": "AUC in guinea pig at 10.9 mg/kg, po", "format": "ADME, organism-based, Cavia porcellus", "set-up": "dose 10.9 mg/kg, route oral", "settings": "plasma", "outline": "as §1"}, "[3]": {"experiment": "AUC in monkey at 20 mg/kg, po", "format": "ADME, organism-based, Macaca mulatta", "set-up": "dose 20 mg/kg, route oral", "settings": "rhesus monkey, plasma", "outline": "(§2)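 Oral dose of 20 mg/kg given to both sexes: males (n = 2) and females (n = 2).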"}, "[4]": {"experiment": "Tmax in dog at 1.09 mg/kg, iv and 10.9 mg/kg, po", "format": "ADME, organism-based, Canis lupus familiaris", "settings": "in vivo", "outline": "(§3)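 Male animals (n = 3) dosed at 1.09 mg/kg iv and 10.9 mg/kg p.o.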"}, "[5]": {"experiment": "Cmax in monkey at 20 mg/kg, po", "format": "ADME, organism-based, Macaca mulatta", "set-up": "dose 20 mg/kg, route oral", "settings": "rhesus monkey, in vivo", "outline": "as §2"}, "[6]": {"experiment": "Oral bioavailability in dog at 10.9 mg/kg", "format": "ADME, organism-based, Canis lupus familiaris", "settings": "in vivo", "outline": "as §3"}, "[7]": {"experiment": "Volume of distribution at steady state in dog at 1.09 mg/kg, iv and 10.9 mg/kg, po", "format": "ADME, organism-based, Canis lupus familiaris", "settings": "in vivo, read-out: Vdss", "outline": "as §3"}, "[8]": {"experiment": "Total body clearance in dog at 1.09 mg/kg, iv and 10.9 mg/kg, po", "format": "ADME, organism-based, Canis lupus familiaris", "settings": "in vivo", "outline": "as §3"}, "[9]": {"experiment": "AUC in dog at 1.09 mg/kg, iv and 10.9 mg/kg, po", "format": "ADME, organism-based, Canis lupus familiaris", "settings": "plasma", "outline": "as §3"}, "[10]": {"experiment": "Cmax in dog at 1.09 mg/kg, iv and 10.9 mg/kg, po", "format": "ADME, organism-based, Canis lupus familiaris", "settings": "in vivo", "outline": "as §3"}, "[11]": {"experiment": "Tmax in guinea pig at 10.9 mg/kg, po", "format": "ADME, organism-based, Cavia porcellus", "set-up": "dose 10.9 mg/kg, route oral", "settings": "in vivo", "outline": "as §1"}, "[12]": {"experiment": "Tmax in monkey at 20 mg/kg, po", "format": "ADME, organism-based, Macaca mulatta", "set-up": "dose 20 mg/kg, route oral", "settings": "rhesus monkey, in vivo", "outline": "as §2"}},
  "data": [
    {"smiles": "COc1cccc(CNC(=O)c2nc3scc(COCc4ccc(C(=O)[O-])cc4)c3c(=O)[n-]2)c1.[Na+].[Na+]", "values": [
      {"measurement": "Cmax", "setting": "[1]", "result": 1440, "unit": "ng/mL"},
      {"measurement": "AUC", "setting": "[2]", "result": 8360, "unit": "ng·h/mL"},
      {"measurement": "AUC", "setting": "[3]", "result": 82400, "unit": "ng·h/mL"},
      {"measurement": "Tmax", "setting": "[4]", "result": 2, "unit": "h"},
      {"measurement": "Cmax", "setting": "[5]", "result": 6610, "unit": "ng/mL"},
      {"measurement": "bioavailability", "setting": "[6]", "result": 29, "unit": "%"},
      {"measurement": "Vd", "setting": "[7]", "result": 0.395, "unit": "L/kg"},
      {"measurement": "clearance", "setting": "[8]", "result": 1.85, "unit": "mL/min/kg"},
      {"measurement": "AUC", "setting": "[9]", "result": 27100, "unit": "ng·h/mL"},
      {"measurement": "Cmax", "setting": "[10]", "result": 2440, "unit": "ng/mL"},
      {"measurement": "Tmax", "setting": "[11]", "result": 0.67, "unit": "h"},
      {"measurement": "Tmax", "setting": "[12]", "result": 3, "unit": "h"}
    ]}
  ]
}
